# Test system: Bladder 5637 cells viability, CellTiter-Glo, 72 h
# Assay: viability loss in 5637 carcinoma cells – cell-based, set 2, cytotoxicity control for bacterial capsule biogenesis inhibitors, dose response (AID 504769)
# Summary of the method: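 Measured by: CellTiter-Glo luminescence for cell viability; Material: bladder carcinoma 5637 cell line; Compound: Eight-point series, 300 µM down to 2.3 µM; Timing: 72 h compound exposure; Benchmarks: Hyamine toxic control, untreated cell control.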
row,Compound,CC50 [µM]
1,O=C(Nc1nc2ccccc2s1)c1cccnc1,129
2,O=C(Nc1nc2ccc(F)cc2s1)c1ccccn1,3.32
3,O=C(Nc1nc2ccccc2s1)c1ccncc1,104
4,O=C(Nc1nc2c(F)cc(F)cc2s1)c1ccncc1,71.8
5,O=C(Nc1nc2c(F)cc(F)cc2s1)c1ccccc1,30.9
6,O=C(Nc1nc2c(Cl)cc(Cl)cc2s1)c1ccccn1,3.55
7,O=C(Nc1nc2c(F)cccc2s1)c1ccccn1,2.56
8,Cc1cc(C)c2nc(NC(=O)c3ccccn3)sc2c1,6.19

# Reference: PubChem BioAssay AID504769 (Southern Research Specialized Biocontainment Screening …, 2011)
